Experimental data: ChEMBL document CHEMBL2311325, “New structure-activity relationship studies in a series of N,N-bis(cyclohexanol)amine aryl esters as potent reversers of P-glycoprotein-mediated multidrug resistance (MDR)” (Bioorg Med Chem, 2013)

How the values were obtained:
P-glycoprotein (ABCB1) = P-glycoprotein (ABCB1) (Homo sapiens, UniProt P08183); assay: Inhibition of P-glycoprotein in human doxorubicin-resistant K562 cells assessed as maximal increase of pirarubicin accumulation by spectrofluorometric analysis relative to control; type: cell-based; conditions: probe pirarubicin
[1] = target: ATP-dependent translocase ABCB1 (Homo sapiens, UniProt P08183); assay: Inhibition of P-glycoprotein in human doxorubicin-resistant K562 cells assessed as half maximal increase of pirarubicin accumulation by spectrofluorometric analysis; type: cell-based
K562 [2] = assay: Reversal fold, ratio of doxorubicin IC50 for doxorubicin-resistant human K562 cells in absence of compound to doxorubicin IC50 for doxorubicin-resistant human K562 cells in presence of 0.1 uM of compound; type: functional
Method in brief: (§1)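 K562/DOX cells seeded at 3000 cells/well and exposed to doxorubicin (0.001-10 µM) with or without modulator (0.1 or 1.0 µM; DMSO stocks diluted in complete medium) for 72 h at 37 °C, 5% CO2. Viability read by MTT (3 h, DMSO solubilization, 540 nm). Doxorubicin IC50 taken from plotted curves. RF = IC50 without modulator / IC50 with modulator. Quadruplicate cultures.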

K562 [3] = assay: Reversal fold, ratio of doxorubicin IC50 for doxorubicin-resistant human K562 cells in absence of compound to doxorubicin IC50 for doxorubicin-resistant human K562 cells in presence of 1 uM of compound; type: functional; method in brief: as §1
K562 [4] = assay: Cytotoxicity against human doxorubicin-resistant K562 cells at 1 uM after 72 hrs by MTT assay; type: cell-based; conditions: k562, 72 h
Method in brief: (§2)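 Intrinsic cytotoxicity of compound alone (no doxorubicin) tested at 1.0 µM on K562 and K562/DOX cells. Cells in exponential growth (3-5 × 10^5 cells/mL) seeded at 3000 cells/well and incubated 72 h at 37 °C, 5% CO2. MTT added for a further 3 h, formazan dissolved in DMSO, absorbance read at 540 nm. Quadruplicate cultures.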

K562 [5] = assay: Cytotoxicity against human K562 cells at 1 uM after 72 hrs by MTT assay; type: cell-based; conditions: k562, 72 h; method in brief: as §2

Sequence of ATP-dependent translocase ABCB1 (P08183 whole entry): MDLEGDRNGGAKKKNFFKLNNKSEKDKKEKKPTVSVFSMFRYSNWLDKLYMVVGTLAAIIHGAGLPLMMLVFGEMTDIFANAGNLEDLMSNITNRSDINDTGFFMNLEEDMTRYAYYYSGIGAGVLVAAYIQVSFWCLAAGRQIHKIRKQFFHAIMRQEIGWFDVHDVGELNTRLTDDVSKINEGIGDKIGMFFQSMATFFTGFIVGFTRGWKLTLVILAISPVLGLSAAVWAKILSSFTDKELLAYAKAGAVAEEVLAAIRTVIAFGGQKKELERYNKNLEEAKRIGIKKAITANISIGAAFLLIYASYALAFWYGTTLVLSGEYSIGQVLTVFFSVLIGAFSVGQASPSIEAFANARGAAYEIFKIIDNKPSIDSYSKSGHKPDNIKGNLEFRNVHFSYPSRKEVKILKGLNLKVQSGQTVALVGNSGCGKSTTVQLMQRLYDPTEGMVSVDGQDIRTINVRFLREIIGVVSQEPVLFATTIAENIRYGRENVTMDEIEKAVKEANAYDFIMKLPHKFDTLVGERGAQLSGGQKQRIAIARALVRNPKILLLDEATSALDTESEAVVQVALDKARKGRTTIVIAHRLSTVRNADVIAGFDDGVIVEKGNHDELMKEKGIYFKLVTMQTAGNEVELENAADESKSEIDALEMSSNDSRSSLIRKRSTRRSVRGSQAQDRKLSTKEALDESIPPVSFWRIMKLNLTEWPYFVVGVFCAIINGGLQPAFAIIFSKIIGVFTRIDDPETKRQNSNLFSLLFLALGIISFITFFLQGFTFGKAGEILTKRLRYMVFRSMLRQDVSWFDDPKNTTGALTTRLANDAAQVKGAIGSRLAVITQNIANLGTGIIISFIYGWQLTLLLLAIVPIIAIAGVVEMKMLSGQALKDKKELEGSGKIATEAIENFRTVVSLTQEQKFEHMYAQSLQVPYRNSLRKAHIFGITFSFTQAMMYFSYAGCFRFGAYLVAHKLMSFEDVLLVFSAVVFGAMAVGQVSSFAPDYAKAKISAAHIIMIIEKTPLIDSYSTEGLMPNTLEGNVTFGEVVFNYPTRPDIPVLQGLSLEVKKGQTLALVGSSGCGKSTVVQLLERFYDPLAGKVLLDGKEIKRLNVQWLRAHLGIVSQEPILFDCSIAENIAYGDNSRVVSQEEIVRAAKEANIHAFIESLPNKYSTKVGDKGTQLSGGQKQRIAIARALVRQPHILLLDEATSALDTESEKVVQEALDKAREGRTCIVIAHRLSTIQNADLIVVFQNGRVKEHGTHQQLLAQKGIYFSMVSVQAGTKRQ
Sequence of P-glycoprotein (ABCB1) (P08183 whole entry): as above

Row | SMILES | Emax (P-glycoprotein (ABCB1)) [%] | IC50 [1] [nM] | Ratio IC50 (K562 [2]) | Ratio IC50 (K562 [3]) | Activity (K562 [4]) | Activity (K562 [5])
1 | COc1ccc(C(C#N)(CCCNCc2c3ccccc3cc3ccccc23)C(C)C)cc1OC (centres undefined) | 70 | – | – | – | – | –
2 | COc1cc(CCC(=O)O[C@H]2CC[C@H](N(C)[C@H]3CC[C@H](OC(=O)c4cc(OC)c(OC)c(OC)c4)CC3)CC2)cc(OC)c1OC | 76 | 610 | – | – | – | –
3 | COc1cc(CCC(=O)O[C@H]2CC[C@@H](N(C)[C@H]3CC[C@@H](OC(=O)c4cc(OC)c(OC)c(OC)c4)CC3)CC2)cc(OC)c1OC | 76 | 1100 | – | – | – | –
4 | COc1cc(C#CC(=O)O[C@H]2CC[C@H](N(C)[C@H]3CC[C@H](OC(=O)c4cc(OC)c(OC)c(OC)c4)CC3)CC2)cc(OC)c1OC | 99 | 70 | 0.6 | 1.9 | Non-toxic | Non-toxic
5 | COc1cc(C#CC(=O)O[C@H]2CC[C@@H](N(C)[C@H]3CC[C@@H](OC(=O)c4cc(OC)c(OC)c(OC)c4)CC3)CC2)cc(OC)c1OC | 99 | 70 | 2.3 | 4.5 | Non-toxic | Non-toxic
6 | COc1cc(/C=C/C(=O)O[C@H]2CC[C@H](N(C)[C@H]3CC[C@H](OC(=O)c4cc(OC)c(OC)c(OC)c4)CC3)CC2)cc(OC)c1OC | 81 | 320 | – | 9.2 | – | –
7 | COc1cc(/C=C/C(=O)O[C@H]2CC[C@@H](N(C)[C@H]3CC[C@@H](OC(=O)c4cc(OC)c(OC)c(OC)c4)CC3)CC2)cc(OC)c1OC | 80 | 30 | – | 9.8 | – | –
8 | COc1cc(/C=C/C(=O)O[C@H]2CC[C@@H](N(C)[C@H]3CC[C@H](OC(=O)c4cc(OC)c(OC)c(OC)c4)CC3)CC2)cc(OC)c1OC | 98 | 12 | – | 20.3 | – | –
9 | COc1ccc(C(C#N)(CCC(=O)O[C@H]2CC[C@H](N(C)[C@H]3CC[C@H](OC(=O)/C=C/c4cc(OC)c(OC)c(OC)c4)CC3)CC2)C(C)C)cc1OC (some centres undefined) | 99 | 140 | – | – | – | –
10 | COc1ccc(C(C#N)(CCC(=O)O[C@H]2CC[C@@H](N(C)[C@H]3CC[C@@H](OC(=O)/C=C/c4cc(OC)c(OC)c(OC)c4)CC3)CC2)C(C)C)cc1OC (some centres undefined) | 99 | 150 | – | – | – | –
11 | COc1cc(/C=C/C(=O)O[C@H]2CC[C@H](N(C)[C@H]3CC[C@H](OC(=O)C4c5ccccc5-c5ccccc54)CC3)CC2)cc(OC)c1OC | 94 | 75 | 2 | 2.9 | Non-toxic | Non-toxic
12 | COc1cc(/C=C/C(=O)O[C@H]2CC[C@@H](N(C)[C@H]3CC[C@@H](OC(=O)C4c5ccccc5-c5ccccc54)CC3)CC2)cc(OC)c1OC | 90 | 180 | – | – | – | –
13 | COc1ccc(C(C(=O)O[C@H]2CC[C@H](N(C)[C@H]3CC[C@H](OC(=O)C#Cc4cc(OC)c(OC)c(OC)c4)CC3)CC2)c2ccc(OC)cc2)cc1 | 74 | 140 | – | – | – | –
14 | COc1cc(C#CC(=O)O[C@H]2CC[C@H](N(C)[C@H]3CC[C@H](OC(=O)C4c5ccccc5-c5ccccc54)CC3)CC2)cc(OC)c1OC | 77 | 500 | – | – | – | –
15 | COc1cc(C#CC(=O)O[C@H]2CC[C@@H](N(C)[C@H]3CC[C@@H](OC(=O)C4c5ccccc5-c5ccccc54)CC3)CC2)cc(OC)c1OC | 89 | 50 | – | – | – | –
16 | COc1cc(/C=C/C(=O)O[C@H]2CC[C@H](N(C)[C@H]3CC[C@@H](OC(=O)c4cc(OC)c(OC)c(OC)c4)CC3)CC2)cc(OC)c1OC (mixture of isomers) | 85 | 92 | – | 7.7 | – | –
17 | COc1cc(CCC(=O)O[C@H]2CC[C@H](N(C)[C@H]3CC[C@@H](OC(=O)c4cc(OC)c(OC)c(OC)c4)CC3)CC2)cc(OC)c1OC (mixture of isomers) | 75 | 630 | – | – | – | –
18 | COc1cc(CCC(=O)O[C@H]2CC[C@@H](N(C)[C@H]3CC[C@H](OC(=O)c4cc(OC)c(OC)c(OC)c4)CC3)CC2)cc(OC)c1OC (mixture of isomers) | 77 | 350 | – | – | – | –
19 | COc1cc(C#CC(=O)O[C@H]2CC[C@H](N(C)[C@H]3CC[C@@H](OC(=O)c4cc(OC)c(OC)c(OC)c4)CC3)CC2)cc(OC)c1OC (mixture of isomers) | 98 | 80 | 1.6 | 1.5 | Non-toxic | Non-toxic
20 | COc1cc(C#CC(=O)O[C@H]2CC[C@@H](N(C)[C@H]3CC[C@H](OC(=O)c4cc(OC)c(OC)c(OC)c4)CC3)CC2)cc(OC)c1OC (mixture of isomers) | 99 | 20 | 2 | 8.5 | Non-toxic | Non-toxic
21 | COc1ccc(C(C#N)(CCC(=O)O[C@H]2CC[C@H](N(C)[C@H]3CC[C@@H](OC(=O)/C=C/c4cc(OC)c(OC)c(OC)c4)CC3)CC2)C(C)C)cc1OC (mixture of isomers) | 88 | 240 | – | – | – | –
22 | COc1ccc(C(C#N)(CCC(=O)O[C@H]2CC[C@@H](N(C)[C@H]3CC[C@H](OC(=O)/C=C/c4cc(OC)c(OC)c(OC)c4)CC3)CC2)C(C)C)cc1OC (mixture of isomers) | 89 | 80 | 3 | 10.7 | Non-toxic | Non-toxic
23 | COc1cc(/C=C/C(=O)O[C@H]2CC[C@@H](N(C)[C@H]3CC[C@H](OC(=O)C4c5ccccc5-c5ccccc54)CC3)CC2)cc(OC)c1OC (mixture of isomers) | 81 | 80 | 2.3 | 5 | Non-toxic | Non-toxic
24 | COc1cc(/C=C/C(=O)O[C@H]2CC[C@H](N(C)[C@H]3CC[C@@H](OC(=O)C4c5ccccc5-c5ccccc54)CC3)CC2)cc(OC)c1OC (mixture of isomers) | 99 | 150 | – | – | – | –
25 | COc1ccc(C(C(=O)O[C@H]2CC[C@H](N(C)[C@H]3CC[C@@H](OC(=O)C#Cc4cc(OC)c(OC)c(OC)c4)CC3)CC2)c2ccc(OC)cc2)cc1 (mixture of isomers) | 76 | 130 | – | – | – | –
26 | COc1ccc(C(C(=O)O[C@H]2CC[C@@H](N(C)[C@H]3CC[C@@H](OC(=O)C#Cc4cc(OC)c(OC)c(OC)c4)CC3)CC2)c2ccc(OC)cc2)cc1 (mixture of isomers) | 94 | 120 | – | – | – | –
27 | COc1ccc(C(C(=O)O[C@H]2CC[C@@H](N(C)[C@H]3CC[C@H](OC(=O)C#Cc4cc(OC)c(OC)c(OC)c4)CC3)CC2)c2ccc(OC)cc2)cc1 (mixture of isomers) | 99 | 20 | – | – | – | –
28 | COc1cc(C#CC(=O)O[C@H]2CC[C@@H](N(C)[C@H]3CC[C@H](OC(=O)C4c5ccccc5-c5ccccc54)CC3)CC2)cc(OC)c1OC (mixture of isomers) | 96 | 120 | – | – | – | –
29 | COc1cc(C#CC(=O)O[C@H]2CC[C@H](N(C)[C@H]3CC[C@@H](OC(=O)C4c5ccccc5-c5ccccc54)CC3)CC2)cc(OC)c1OC (mixture of isomers) | 91 | 290 | – | – | – | –
